PPC-1+TRAIL kill: compounds killing PPC-1 cancer cells with TRAIL present (potentiator screen, no TRAIL-free arm) | PPC-1 cells + TRAIL, ATPLite viability luminescence | cell killing (% activity), % at 4 µM or 5 µM | 220,000 tested, 0.41% active | AID 1443;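 active = cell killing above 50% in the first pass at 4 µM, then a duplicate retest at 5 µM averaging 50% or more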
Platelet DG rel: modulates dense granule release in human platelets; human platelet-rich plasma, SFLLRN dense granule ATP release, luminescence; inhibition, %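 (compounds screened at 7.5 µM in platelet-rich plasma)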; 300,000 tested, 0.22% active; AID 1663;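 active = mean replicate score, as percent of positive control, at or above 50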
STAT3 inh-1: reduces IL-6 driven STAT3 reporter signal | U3A cells, IL-6 STAT3-luciferase reporter, luminescence; host cell line lacks STAT1 | inhibition, % at 5.5 µM | 190,000 tested, 0.89% active | AID 862;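 active = inhibition above the mean inhibition across all screened compounds plus 3 SD, cut at about 44% in these data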
Lipid droplet: modulators of hepatic lipid droplet formation | AML12 mouse hepatocytes, oleate lipid droplets, BODIPY imaging | inhibition, % at 6.5 µM | 240,000 tested, 0.4% active;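 active = lipid droplet intensity inhibited by at least 50%, with more than 500 cells counted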
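Assay system: AML12 hepatocytes (mouse) / Also added: 100 µM oleic acid challenge / Times: overnight treatment with compound plus oleate / Detection: high-content imaging of BODIPY-stained droplets and DAPI nuclei / Evaluation: % inhibition of lipid droplet signal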
TAG inh: triacylglycerol accumulation inhibition | 230,000 tested, 0.66% active | H9c2 cells, Nile Red lipid (TAG) fluorescence; cells loaded with 200 µM oleic acid | inhibition, % at 12.5 µM;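 active = pattern-corrected inhibition of lipid staining of at least 50% with the nuclear-stain viability signal not falling by more than 50%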
STAT1 inh: reduces IFN-gamma driven STAT1 reporter signal; NIH 3T3 STAT1-luciferase reporter, luminescence; inhibition, % at 5.5 µM; 200,000 tested, 0.35% active; AID 920;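 active = inhibition above a set limit, the mean inhibition across all tested compounds plus 3 SD, cut at about 34% in these data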
STAT3 inh-2: confirmation of STAT3 signaling inhibitors; shares compounds with STAT3 inh-1; U3A cells, IL-6 STAT3 luciferase reporter, luminescence; cell line lacks STAT1; inhibition, % at 5.7 µM; 1,200 tested, 45% active; AID 1265;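 active = inhibition above the hit cutoff computed for the primary STAT3 screen, cut at about 44% in these data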
NFkB inh 2: inhibits NF-kappaB, counter-screen to STAT3 inhibitors; inhibition, % at 5.7 µM; HEK293T NF-kB luciferase reporter, TNF-alpha induced; AID 1308; 1,200 tested, 36% active; shares compounds with STAT3 inh-1;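 active = inhibition above the mean of solvent-only control wells plus 3 SD, cutoff set per campaign, cut at about 13% in these data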
STAT1 inh 2: STAT1 inhibition in STAT3 inhibitor counter-screen | 1,200 tested, 27% active | NIH 3T3 STAT1-luciferase reporter, IFN-gamma induced, luminescence | shares compounds with STAT3 inh-1 | inhibition, % at 5.7 µM | AID 1317;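 active = inhibition above the mean plus 3 SD of solvent-only control wells, limit set per screening run, cut at about 16% in these data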
Hits are given with their value; - = inactive; . = not tested or not shown. This is a sample that favours compounds with a hit; in the whole collection about 1.5% have one here.

SMILES	PPC-1+TRAIL kill	Platelet DG rel	STAT3 inh-1	Lipid droplet	TAG inh	STAT1 inh	STAT3 inh-2	NFkB inh 2	STAT1 inh 2
COc1ccc(NC(NC(=O)c2ccc(OC)cc2)C(Cl)(Cl)Cl)cc1 (stereo unspecified)	-	-	50	.	-	-	-	-	-
O=S(=O)(c1ccccc1)N1CCC(O)(CSc2ccc(Cl)cc2)CC1	-	-	76	.	-	-	47	17	-
CS(=O)(=O)Oc1ccc2c(c1)O/C(=C\c1cccc([N+](=O)[O-])c1)C2=O	.	-	.	.	.	.	.	.	.
COc1cccc(C(CCc2cc(OC)c(OC)c(OC)c2)NC(C)=O)c1 (stereo unspecified)	.	.	.	.	-	.	.	.	.
O=[N+]([O-])c1ccccc1NC(=S)N/N=C/c1ccc(O)c(O)c1	-	-	68	-	-	-	48	-	-
O=c1[nH]c2cc(Cl)ccc2c(O)c1-c1cccc(Oc2ccccc2)c1	.	-	.	.	-	.	.	.	.
COc1ccc(C(=O)Nn2c(SCC(=O)c3ccc(Cl)cc3)nc3ccccc3c2=O)cc1	-	-	-	.	.	-	.	.	.
Cc1cc(C)c2c(NC(=O)CCl)nn(C)c2n1	-	-	-	-	-	-	.	.	.
O=S(=O)(O)c1ccc(NN=Cc2ccccc2O)cc1	.	.	.	.	-	.	.	.	.
COc1ccc(N(C(=O)CCl)C(C(=O)NCCc2ccccc2)c2cccs2)cc1 (stereo unspecified)	-	-	62	-	.	-	92	-	21
O=C(Nc1nc(-c2ccc(S(=O)(=O)N3CCOCC3)cc2)cs1)c1ccccc1	-	-	50	.	-	-	44	18	24
O=C(c1cccn2c(=O)c3ccccc3nc12)N1CCN(c2ccccn2)CC1	-	-	51	-	.	-	-	-	-
CC(C)CCc1noc(CN(C)CCC2CCOCC2)n1	-	-	.	-	-	.	.	.	.
O=C(Nc1cccs1)Nc1nnc([C@@H]2C[C@H](O)[C@@H](CO)O2)s1	.	.	.	.	-	.	.	.	.
Cc1ccc(-c2nc3nc4ccccc4nc3n2Cc2ccco2)cc1	-	.	-	-	-	-	.	.	.
Cc1ccc(-c2csc(NC(=O)C3CCN(S(=O)(=O)c4cccs4)CC3)n2)cc1	-	-	79	-	.	-	84	33	17
COC(=O)C1C2CC3c4[nH]c5cc(OC)ccc5c4CCN3CC2CC(OC(=O)CC(C)=O)C1OC (stereo unspecified)	.	.	.	.	-	.	.	.	.
CCOc1ccc(Cl)cc1-c1cc(C(=O)NCCOC)[nH]n1	.	.	.	.	-	.	.	.	.
CCOC(=O)C1CCN(C(c2cccnc2)c2c(NC(=O)c3ccco3)sc(C)c2C)CC1 (stereo unspecified)	-	-	50	.	-	-	64	14	-
O=C(NC1c2ccccc2-c2ccccc21)N1CCCCC1	-	-	52	.	.	-	-	17	-
O=C1CC=Nc2ccc([N+](=O)[O-])cc21	.	.	.	.	-	.	.	.	.
CCCC(=O)N(Cc1cc2cc(OC)ccc2[nH]c1=O)c1ccccc1OC	.	.	.	.	-	.	.	.	.
CCOc1cccc(/C=N/NC(=S)Nc2ccccc2[N+](=O)[O-])c1O	-	-	69	-	-	-	-	-	-
CNC(=O)C[C@H]1C(=O)N(CCc2ccccc2)C[C@@H]1Cc1ccccc1	.	.	.	.	-	.	.	.	.
Cn1c(N=Nc2ccccc2)nc2ccccc21	85	72	51	-	.	-	-	-	-
SMILES	PPC-1+TRAIL kill	Platelet DG rel	STAT3 inh-1	Lipid droplet	TAG inh	STAT1 inh	STAT3 inh-2	NFkB inh 2	STAT1 inh 2
Fc1ccc(C2CCNCC2COc2ccc3c(c2)OCO3)cc1 (stereo unspecified)	.	.	.	-	.	.	.	.	.
COc1ccc(-c2cc3ccc(OCC(N)=O)cc3oc2=O)cc1OC	.	-	.	-	.	.	.	.	.
Cc1cc(C(=O)CSc2nnc(-c3cccs3)o2)c(C)n1-c1ccccc1	-	-	47	-	-	-	-	17	-
CN(CC(=O)NCCc1ccc(S(N)(=O)=O)cc1)S(=O)(=O)c1cccc2nsnc12	.	-	.	-	.	.	.	.	.
Cc1ccc(S(=O)(=O)NC(=O)C2(C)CCN2C(=O)CCc2ccc(Cl)cc2Cl)cc1 (stereo unspecified)	.	.	.	.	-	.	.	.	.
Oc1ccc(-c2nccc(-c3ccccn3)n2)cc1	.	-	.	.	.	.	.	.	.
CCCCc1ccc(S(=O)(=O)NC(=O)C2(C)CCN2C(=O)CC2CC2)cc1 (stereo unspecified)	.	.	.	.	-	.	.	.	.
CCN1CCN(C(=S)c2ccc(-c3ccccc3)cc2)CC1	-	-	47	-	.	-	-	-	-
COc1ccc(-c2csc(C(C)(O)c3ccc(F)c(F)c3)n2)cn1 (stereo unspecified)	.	.	.	.	-	.	.	.	.
O=C(Nc1ccc(Oc2ccccc2)cc1)c1cnc2n(c1=O)CCS2	-	-	78	.	-	-	73	-	-
CC(C)c1nc(SCC(=O)NC2CCCC2)c2c(=O)n(C)c(=O)n(C)c2n1	.	-	.	-	-	.	.	.	.
O=C(Nc1ccncc1)c1ccc2c(c1)C(=O)N(C1CCCCC1)C2=O	-	-	75	-	-	-	66	-	-
CC(C)N1CC23C=CC(O2)C(C(=O)OCc2ccccc2)C3C1=O (stereo unspecified)	.	-	-	-	-	-	.	.	.
CCOC(=O)C1CCCCN1C(=O)CCc1c(C)nc2cc(-c3ccccc3)nn2c1C (stereo unspecified)	-	-	49	.	-	-	-	-	-
CC(C)Oc1ccc(C(=O)NC2=NCCS2)cc1	-	-	62	-	-	-	-	-	-
CC(=O)N1CCc2cc(S(=O)(=O)Nc3cccc(C(F)(F)F)c3)ccc21	-	-	44	.	-	-	-	-	19
O=C(Nc1ccc2oc(-c3ccccc3)nc2c1)c1ccncc1	-	-	46	.	.	-	-	-	-
O=C(Nc1nc(-c2ccccc2)cs1)C1CCCCN1S(=O)(=O)c1ccccc1 (stereo unspecified)	-	-	-	-	.	-	.	.	.
CN=c1scc(C)n1/N=C/c1ccc2c(c1)OCO2	-	-	49	-	-	-	-	-	-
Cc1c(C(=O)Nc2ccc3c(c2)OCCO3)sc2nc(-c3ccccc3)cn12	-	-	51	-	.	34	-	-	-
CC(C)CNC(=O)c1cccc2c(-c3cccc(C(N)=O)c3)coc12	.	.	.	.	-	.	.	.	.
O=C(Nc1nc(-c2ccc(S(=O)(=O)N3CCCC3)cc2)cs1)c1cccs1	-	.	47	-	-	-	-	-	17
O=C(Nc1ccc(-c2nc3ccccc3o2)cc1)c1ccc(N2C(=O)C3C4C=CC(C4)C3C2=O)cc1 (stereo unspecified)	-	-	74	-	.	-	68	17	-
CCc1n[nH]c2c1/C(=N\O)CC(c1ccccc1)C2 (stereo unspecified)	-	-	44	.	-	-	-	-	-
COC(=O)c1ccc(-c2nc3ccc(C)cc3o2)cc1	-	-	68	.	-	-	-	-	-
COc1ccc([C@H]2C(C(=O)O)=C[C@@H](C(C)(C)C)N2S(=O)(=O)c2ccc(C)cc2)cc1OC	.	.	.	.	-	.	.	.	.
COCCNC(=O)C1(C)CCCN(C(=O)c2ccc(C#N)cc2)C1 (stereo unspecified)	.	.	.	.	-	.	.	.	.
N#Cc1ccc(CN2CCN(C(=O)C3CC(=O)N(c4ccc5c(c4)OCCO5)C3)CC2)cc1 (stereo unspecified)	.	.	.	.	-	.	.	.	.

High-throughput results from PubChem BioAssay.
